Measurements pooled from the literature.
Lines come from different studies, so protocols differ.
Organism: Klebsiella pneumoniae
Observed: microbial growth

For `CCCCCCCCCCCC[N+](C)(C)Cc1ccccc1`, the MIC was 8 µM (ATCC4352).
`C[C@H]1COc2c(N3CCN(C)CC3)c(F)cc3c(=O)c(C(=O)O)cn1c23` gave an MIC of under 0.5 µg/mL (broth dilution; ATCC43816).
`CCCCCCC#Cc1cncc(-c2nnc(SCc3cc(C(F)(F)F)cc(C(F)(F)F)c3)n2CCCN)c1` has an MIC of 32 to 64 µg/mL (broth dilution; DSM30104).
`CCCCCCCCN=c1ccn(CCCCCCCCCCn2ccc(=NCCCCCCCC)cc2)cc1` has an MIC of 0.5 µM (ATCC4352).
`CO/N=C(\C(=O)N[C@@H]1C(=O)N2C(C(=O)O)=CCS[C@H]12)c1csc(N)n1` gave an MIC of 0.125 µg/mL (broth dilution; ATCC13883).
For `Cc1onc(-c2ccccc2)c1C(=O)N[C@@H]1C(=O)N2[C@@H]1SC(C)(C)[C@@H]2C(=O)O`, the MIC was 8 µg/mL (broth dilution; ATCC700603).
For `CCCCCCC#Cc1cncc(-c2nnc(SCc3cc([N+](=O)[O-])cc([N+](=O)[O-])c3)n2C2CCNCC2)c1`, the MIC was over 64 µg/mL (broth dilution; DSM30104).
`CC[C@H]1OC(=O)[C@H](C)[C@@H](O[C@H]2C[C@@](C)(OC)[C@@H](O)[C@H](C)O2)[C@H](C)[C@@H](O[C@@H]2O[C@H](C)C[C@H](N(C)C)[C@H]2O)[C@](C)(O)C[C@@H](C)CN(C)[C@H](C)[C@@H](O)[C@]1(C)O` gave an MIC of 1 µg/mL (broth dilution; ATCC13883).
With `CN(C)c1cc(NC(=O)CNC(C)(C)C)c(O)c2c1C[C@H]1C[C@H]3[C@H](N(C)C)C(O)=C(C(N)=O)C(=O)[C@@]3(O)C(O)=C1C2=O` the MIC was under 0.5 µg/mL (broth dilution; ATCC43816).
With `CN(C)[C@@H]1C(O)=C(C(N)=O)C(=O)[C@@]2(O)C(O)=C3C(=O)c4c(O)cccc4[C@@](C)(O)[C@H]3C[C@@H]12` the MIC was 1 µg/mL (broth dilution; ATCC13883).
`CO[C@@]1(NC(=O)Cc2cccs2)C(=O)N2C(C(=O)O)=C(COC(N)=O)CS[C@@H]21` has an MIC of 1 µg/mL (broth dilution; ATCC43816).
For `CO/N=C(\C(=O)N[C@@H]1C(=O)N2C(C(=O)O)=C(CSc3nc(=O)c(=O)[nH]n3C)CS[C@H]12)c1csc(N)n1`, the MIC was over 512 µg/mL (broth dilution; ATCC700603).
`CC1(C)S[C@@H]2[C@H](NC(=O)[C@H](N)c3ccc(O)cc3)C(=O)N2[C@H]1C(=O)O` gave an MIC of over 64 µg/mL (broth dilution; ATCC13883).
`Cc1cc(NS(=O)(=O)c2ccc(N)cc2)no1` gave an MIC of 64 µg/mL (broth dilution; ATCC43816).
`CCCCCCC#Cc1cncc(-c2nnc(SCc3cc([N+](=O)[O-])cc([N+](=O)[O-])c3)n2CCOC2OC(CN)C(O)C2O)c1` (stereo not drawn) gave an MIC of over 64 µg/mL (broth dilution; DSM30104).
For `Cc1nnc(SCC2=C(C(=O)O)N3C(=O)[C@@H](NC(=O)Cn4cnnn4)[C@H]3SC2)s1`, the MIC was 1 µg/mL (broth dilution; ATCC43816).
For `[H]/N=C(/N)N[C@H]1[C@H](O)[C@@H](O)[C@H](O[C@@H]2O[C@@H](C)[C@](O)(C=O)[C@H]2O[C@@H]2O[C@@H](CO)[C@H](O)[C@@H](O)[C@@H]2NC)[C@@H](N/C(N)=N\[H])[C@@H]1O`, the MIC was over 512 µg/mL (broth dilution; ATCC700603).
For `CNC(C)C1CCC(N)C(OC2C(N)CC(N)C(OC3OCC(C)(O)C(NC)C3O)C2O)O1` (stereo not drawn), the MIC was 2 µg/mL (broth dilution; ATCC13883).
With `CN(C)c1ccc(O)c2c1C[C@H]1C[C@H]3[C@H](N(C)C)C(O)=C(C(N)=O)C(=O)[C@@]3(O)C(O)=C1C2=O` the MIC was 1 µg/mL (broth dilution; ATCC43816).
For `CN(C)[C@@H]1C(O)=C(C(N)=O)C(=O)[C@@]2(O)C(O)=C3C(=O)c4c(O)cccc4[C@@](C)(O)[C@H]3C[C@@H]12`, the MIC was 3.1 µM (broth dilution; ATCC27736; 16 h).
`CCCCCCC#Cc1cncc(-c2nnc(SCc3ccc([N+](=O)[O-])cc3)n2CCCN)c1` gave an MIC of over 64 µg/mL (broth dilution; DSM30104).
